# Assay results reported in ChEMBL document CHEMBL1136923, “Highly potent, orally available anti-inflammatory broad-spectrum chemokine inhibitors” (J Med Chem, 2009).
# Experiments:
# [1] = target: C-C chemokine receptor type 2 (Homo sapiens) (UniProt P41597); test: Antagonist activity at CCR2 in human THP1 cells assessed as inhibition of CCL2-induced chemotaxis after 2 hrs by microtiter format trans-well migration assay; type: functional, cell-based; settings: THP-1
# How it was run: (§1)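 Microtiter trans-well migration assay in Gey's balanced salt solution with 1 mg/mL endotoxin-free BSA, no fetal calf serum. Migration ran 2 h at 37 °C. Compounds dissolved in DMSO and added to both top and bottom compartments, final DMSO 1%.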
# [2] = target: C-C chemokine receptor type 2 (Homo sapiens) (UniProt P41597); test: Antagonist activity at CCR2 in human THP1 cells assessed as inhibition of CCL2-induced chemotaxis at 10 nM after 2 hrs by microtiter format trans-well migration assay; type: functional, cell-based; settings: THP-1; how it was run: as §1
# [3] = target: C-C chemokine receptor type 2 (Homo sapiens) (UniProt P41597); test: Antagonist activity at CCR2 in human THP1 cells assessed as inhibition of CCL2-induced chemotaxis at 0.1 nM after 2 hrs by microtiter format trans-well migration assay; type: functional, cell-based; settings: THP-1; how it was run: as §1
# [4] = target: C-C chemokine receptor type 2 (Homo sapiens) (UniProt P41597); test: Antagonist activity at CCR2 in human THP1 cells assessed as inhibition of CCL2-induced chemotaxis at 0.01 nM after 2 hrs by microtiter format trans-well migration assay; type: functional, cell-based; settings: THP-1; how it was run: as §1
# [5] = target: C-C chemokine receptor type 2 (Homo sapiens) (UniProt P41597); test: Antagonist activity at CCR2 in human THP1 cells assessed as inhibition of CCL2-induced chemotaxis at 1 nM after 2 hrs by microtiter format trans-well migration assay; type: functional, cell-based; settings: THP-1; how it was run: as §1
# [6] = target: C-C chemokine receptor type 2 (Homo sapiens) (UniProt P41597); test: Antagonist activity at CCR2 in human THP1 cells assessed as inhibition of CCL2-induced chemotaxis at 100 nM after 2 hrs by microtiter format trans-well migration assay; type: functional, cell-based; settings: THP-1; how it was run: as §1
# [7] = target: C-C chemokine receptor type 2 (Homo sapiens) (UniProt P41597); test: Antagonist activity at CCR2 in human THP1 cells assessed as inhibition of CCL2-induced chemotaxis at 1000 nM after 2 hrs by microtiter format trans-well migration assay; type: functional, cell-based; settings: THP-1; how it was run: as §1
# [8] = Volume of distribution at steady state in Sprague-Dawley rat at 1 mg/kg, iv administered as single dose; type: ADME, organism-based; design: dose 1 mg/kg, route intravenous; settings: in vivo, read-out: Vdss
# How it was run: (§2)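 Male Sprague-Dawley rats, three per compound, receive a single intravenous dose in 5% DMSO in 0.9% saline. Food and water are given ad libitum. Plasma is taken at 5, 15, 30, 60, 120, 180, 240 and 480 min. Drug is measured by LC/MS/MS after extraction with 0.1% formic acid in acetonitrile. The curve is back-extrapolated to time zero assuming an initial volume of 0.26 L/kg.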
# Mus musculus [9] = test: Antiinflammatory activity in mouse assessed as inhibition of LPS-induced TNFalpha upregulation at 0.000216 mg, sc measured 2 hrs after LPS challenge; type: functional
# How it was run: (§3)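 Murine sublethal endotoxemia: LPS given intraperitoneally, serum TNF-α measured 2 h after LPS injection. Compound vehicle 0.6% DMSO plus 1% carboxymethylcellulose (final concentrations) in sterile water.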
# Mus musculus [10] = test: Antiinflammatory activity in mouse assessed as inhibition of LPS-induced TNFalpha upregulation at 0.0216 mg, po measured 2 hrs after LPS challenge; type: functional
# How it was run: (§4)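 Murine sublethal endotoxemia: LPS given intraperitoneally, with serum TNF-α measured 2 h after the LPS injection as the end point. Compound was given subcutaneously or orally. Vehicle was 0.6% DMSO and 1% carboxymethylcellulose (final concentrations) in sterile water. Effect is reported as % relative to control.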
# Mus musculus [11] = test: Antiinflammatory activity in mouse assessed as inhibition of LPS-induced TNFalpha upregulation at 0.0216 ug, po measured 2 hrs after LPS challenge; type: functional; how it was run: as §4
# Mus musculus [12] = test: Antiinflammatory activity in sc dosed mouse assessed as inhibition of LPS-induced TNFalpha upregulation measured 2 hrs after LPS challenge; type: functional
# Mus musculus [13] = test: Antiinflammatory activity in mouse assessed as inhibition of LPS-induced TNFalpha upregulation at 0.000216 mg, po measured 2 hrs after LPS challenge; type: functional; how it was run: as §3
# Mus musculus [14] = test: Antiinflammatory activity in mouse assessed as inhibition of LPS-induced TNFalpha upregulation at 0.0216 ug, sc measured 2 hrs after LPS challenge; type: functional; how it was run: as §4
# Mus musculus [15] = test: Antiinflammatory activity in mouse assessed as inhibition of LPS-induced TNFalpha upregulation at 0.0216 mg, sc measured 2 hrs after LPS challenge; type: functional; how it was run: as §4
# Mus musculus [16] = test: Antiinflammatory activity in mouse assessed as inhibition of LPS-induced TNFalpha upregulation at 0.0065 mg, po measured 2 hrs after LPS challenge; type: functional; how it was run: as §4
# Mus musculus [17] = test: Antiinflammatory activity in mouse assessed as inhibition of LPS-induced TNFalpha upregulation at 0.065 mg, po measured 2 hrs after LPS challenge; type: functional; how it was run: as §4
# Mus musculus [18] = test: Antiinflammatory activity in mouse assessed as inhibition of LPS-induced TNFalpha upregulation at 830 pg, sc measured 2 hrs after LPS challenge; type: functional
# How it was run: (§5)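 Murine sublethal LPS endotoxemia screen. LPS is injected intraperitoneally and serum TNF-α is measured 2 h later as the end point. Compound is given subcutaneously or orally in a vehicle of 0.6% DMSO plus 1% carboxymethylcellulose (final concentrations) in sterile water. Values are % relative to control.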
# Mus musculus [19] = test: Antiinflammatory activity in mouse assessed as inhibition of LPS-induced TNFalpha upregulation at 0.216 mg, sc measured 2 hrs after LPS challenge; type: functional; how it was run: as §4
# [20] = Fractional bioavailability in Sprague-Dawley rat at 3 mg/kg, po administered as single dose; type: ADME, organism-based; settings: in vivo
# How it was run: (§6)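 Male Sprague-Dawley rats, three per compound, receive a single oral dose by gavage in 1% carboxymethylcellulose in 0.9% saline, with food and water ad libitum. Plasma is sampled from 5 to 480 min and drug is quantified by positive-mode LC/MS/MS after acetonitrile/formic acid extraction. The lower limit of quantitation is about 2 ng/mL. Exposure is AUC(0→t) by the linear/log trapezoidal rule, and F is oral fractional bioavailability.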
# [21] = Half life in Sprague-Dawley rat at 1 mg/kg, iv administered as single dose; type: ADME, organism-based; design: dose 1 mg/kg, route intravenous; settings: in vivo; how it was run: as §2
# Mus musculus [22] = test: Antiinflammatory activity in mouse assessed as inhibition of LPS-induced TNFalpha upregulation at 0.00312 ug, po measured 2 hrs after LPS challenge; type: functional; how it was run: as §4
# Rattus norvegicus [23] = test: Plasma concentration in Sprague-Dawley rat at 3 mg/kg, po administered as single dose; type: ADME, organism-based; design: dose 3 mg/kg, route oral; settings: in vivo; how it was run: as §6
# Rattus norvegicus [24] = test: AUC (0 to t) in Sprague-Dawley rat at 1 mg/kg, iv administered as single dose; type: ADME, organism-based, Plasma; design: dose 1 mg/kg, route intravenous; settings: in vivo
# How it was run: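 Male Sprague-Dawley rats, three per compound per route, single dose. IV vehicle 5% DMSO in 0.9% saline; oral gavage vehicle 1% carboxymethylcellulose in 0.9% saline; fed ad libitum. Plasma taken 5–480 min post-dose, extracted with 0.1% formic acid in acetonitrile, quantified by LC/MS/MS (positive mode). AUC(0–t) by linear/log trapezoidal rule; IV curve back-extrapolated assuming initial volume 0.26 L/kg.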
# Mus musculus [25] = test: Antiinflammatory activity in mouse assessed as inhibition of LPS-induced TNFalpha upregulation at 0.00216 mg, sc measured 2 hrs after LPS challenge; type: functional; how it was run: as §4
# Mus musculus [26] = test: Antiinflammatory activity in po dosed mouse assessed as inhibition of LPS-induced TNFalpha upregulation measured 2 hrs after LPS challenge relative to control; type: functional; how it was run: as §5
# Mus musculus [27] = test: Antiinflammatory activity in mouse assessed as inhibition of LPS-induced TNFalpha upregulation at 0.078 ug, po measured 2 hrs after LPS challenge; type: functional; how it was run: as §4
# Mus musculus [28] = test: Antiinflammatory activity in po dosed mouse assessed as inhibition of LPS-induced TNFalpha upregulation measured 2 hrs after LPS challenge; type: functional
# Mus musculus [29] = test: Antiinflammatory activity in mouse assessed as inhibition of LPS-induced TNFalpha upregulation at 0.000864 mg, po measured 2 hrs after LPS challenge; type: functional; how it was run: as §4
# Mus musculus [30] = test: Antiinflammatory activity in mouse assessed as inhibition of LPS-induced TNFalpha upregulation at 624 pg, po measured 2 hrs after LPS challenge; type: functional; how it was run: as §5
# Mus musculus [31] = test: Antiinflammatory activity in sc dosed mouse assessed as inhibition of LPS-induced TNFalpha upregulation measured 2 hrs after LPS challenge relative to control; type: functional; how it was run: as §5
# Mus musculus [32] = test: Antiinflammatory activity in mouse assessed as inhibition of LPS-induced TNFalpha upregulation at 0.216 mg, po measured 2 hrs after LPS challenge; type: functional; how it was run: as §4
# Sequence of C-C chemokine receptor type 2 (Homo sapiens) (P41597 whole entry, looked up): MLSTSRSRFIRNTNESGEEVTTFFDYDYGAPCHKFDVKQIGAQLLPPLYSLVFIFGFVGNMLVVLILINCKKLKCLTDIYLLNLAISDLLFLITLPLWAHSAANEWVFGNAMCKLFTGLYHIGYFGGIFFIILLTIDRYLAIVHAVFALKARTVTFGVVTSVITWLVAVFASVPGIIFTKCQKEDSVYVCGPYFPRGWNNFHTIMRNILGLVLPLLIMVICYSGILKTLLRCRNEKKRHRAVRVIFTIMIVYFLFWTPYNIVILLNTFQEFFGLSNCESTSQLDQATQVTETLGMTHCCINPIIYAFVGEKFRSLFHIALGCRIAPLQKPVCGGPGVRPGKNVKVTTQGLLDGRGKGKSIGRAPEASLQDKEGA
structure (smiles),measurement,setting,value
CCCCCCCCCCC(C)C(=O)N[C@H]1CCCCNC1=O (mixture of isomers; form 1),ED50,[1],3 nM
CCCCCC1CCC(C(=O)N[C@H]2CCCCNC2=O)CC1 (stereo partly specified),ED50,[1],5 nM
O=C(N[C@H]1CCCCNC1=O)C1=CCCCC1,ED50,[1],0.8 nM
O=C(CC12CC3CC(CC(C3)C1)C2)N[C@H]1CCCCNC1=O,ED50,[1],0.8 nM
CCCCCCCCCCCC(=O)N[C@H]1CCCCNC1=O,ED50,[1],15 nM
CCCCCCCCCCC(C)C(=O)N[C@H]1CCCCNC1=O (mixture of isomers; form 2),ED50,[1],3 nM
CCCC(C)(C)C(=O)N[C@H]1CCCCNC1=O,ED50,[1],0.5 nM
CCCCCCCCC/C=C(\C)C(=O)N[C@H]1CCCCNC1=O,ED50,[1],10 nM
CCCCCCCCCCC(C)(C)C(=O)N[C@@H]1CCCCNC1=O,inhibition,[2],69%
same,inhibition,[3],20%
same,inhibition,[4],5%
same,inhibition,[5],36%
same,inhibition,[6],101%
same,ED50,[1],4.5 nM
same,inhibition,[7],98.5%
CCC(C)(C)C(=O)N[C@H]1CCCCNC1=O,ED50,[1],0.07 nM
O=C1NCCCC[C@H]1NC(=O)C12CC3CC(CC(C3)C1)C2,inhibition,[2],98%
same,inhibition,[3],14%
same,inhibition,[4],26%
same,inhibition,[5],46%
same,inhibition,[6],101%
same,ED50,[1],0.44 nM
same,inhibition,[7],100%
CCCCCCCCCC(C)(C)CC(=O)N[C@H]1CCCCNC1=O,ED50,[1],4 nM
CC(C)CCC(C)(C)C(=O)N[C@H]1CCCCNC1=O,ED50,[1],0.08 nM
CC(CCl)(CCl)C(=O)N[C@H]1CCCCNC1=O,ED50,[1],9 nM
C=CCC(C)(C)C(=O)N[C@H]1CCCCNC1=O,ED50,[1],1 nM
O=C(N[C@H]1CCCCNC1=O)C1CCCCC1,ED50,[1],0.5 nM
CCCCCC12CCC(C(=O)N[C@H]3CCCCNC3=O)(CC1)CC2,ED50,[1],7 nM
O=C1NCCCC[C@@H]1NC(=O)C12CC3CC(CC(C3)C1)C2,Vd,[8],0.8 L/kg
same,inhibition (INH),Mus musculus [9],56%
same,inhibition (INH),Mus musculus [10],75%
same,inhibition,[2],100%
same,inhibition (INH),Mus musculus [11],60%
same,ED50,Mus musculus [12],2 µg/kg
same,inhibition,[3],11%
same,inhibition (INH),Mus musculus [13],76%
same,inhibition (INH),Mus musculus [14],29%
same,inhibition (INH),Mus musculus [15],89%
same,inhibition (INH),Mus musculus [16],71%
same,inhibition,[5],99%
same,inhibition (INH),Mus musculus [17],83%
same,inhibition,[6],98%
same,ED50,[1],0.09 nM
same,inhibition (INH),Mus musculus [18],-12%
same,inhibition (INH),Mus musculus [19],89%
same,bioavailability,[20],< 1%
same,half-life,[21],16 min
same,inhibition (INH),Mus musculus [22],30%
same,Cp,Rattus norvegicus [23],< 2 ng/mL
same,AUC,Rattus norvegicus [24],477 ng·min/mL
same,inhibition (INH),Mus musculus [25],71%
same,inhibition (INH),Mus musculus [26],90%
same,inhibition (INH),Mus musculus [27],59%
same,ED50,Mus musculus [28],0.5 µg/kg
same,inhibition (INH),Mus musculus [29],78%
same,inhibition,[7],100%
same,inhibition (INH),Mus musculus [30],8%
same,inhibition (INH),Mus musculus [31],90%
same,inhibition (INH),Mus musculus [32],91%
CC(C)=CCC(C)(C)C(=O)N[C@H]1CCCCNC1=O,ED50,[1],0.2 nM
